Compounds with a hit are over-represented: about 3.5% of the library has one in this group of screens.
MrgX1 agonist: agonists of human MrgX1 receptor, primary screen, HEK293 cells, Fluo-4 calcium flux. Mas-related G-protein coupled receptor member X1 (Homo sapiens), Q96LB2. Fluo-4 calcium fluorescence, agonist mode; active compounds read high. B-score at 10 µM. actives 0.44% (n = 310,000). AID 588627, 2011;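 active = calcium response B-score plate-corrected fluorescence ratio at least 3 library SD, with starting fluorescence B-score inside 5 SD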
Target sequence (Q96LB2 whole entry, looked up): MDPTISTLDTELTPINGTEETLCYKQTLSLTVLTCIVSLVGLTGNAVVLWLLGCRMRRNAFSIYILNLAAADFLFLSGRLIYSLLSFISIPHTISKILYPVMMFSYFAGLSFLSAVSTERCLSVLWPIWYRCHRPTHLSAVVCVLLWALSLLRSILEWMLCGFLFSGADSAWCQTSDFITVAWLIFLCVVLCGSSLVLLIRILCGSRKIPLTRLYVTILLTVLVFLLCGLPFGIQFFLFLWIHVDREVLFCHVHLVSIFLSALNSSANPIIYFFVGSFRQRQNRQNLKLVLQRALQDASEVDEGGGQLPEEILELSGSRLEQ
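Assay system: MrgX1-expressing HEK293 cells / Amount: fifteen thousand cells per well / Doses: test compound in the initial addition of three / Timing: cells plated overnight, dye loaded 0.5 h 37 °C, 0.5 h room temperature / Technique: kinetic calcium dye fluorescence, Fluo-4 NW / Control set: positive and negative controls per plate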
RGS4 block: RGS4 inhibitors, primary screen, cell-based, HEK293 M3R inducible RGS4, calcium flux | Regulator of G-protein signaling 4 (Homo sapiens), P49798 | Fluo-4 calcium flux; active compounds read high; triggered by carbachol at its EC20 | actives 0.45% (n = 310,000) | B-score at 10 µM;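 active = B-score, a plate-corrected calcium signal, over three deviations above library mean, with baseline fluorescence within five deviations of library mean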;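 note: RGS4 expression induced by doxycycline in cells with stable M3 receptor; B-score is computed from the integrated fluorescence ratio over baseline after carbachol; higher B-score means a larger calcium signal and so more RGS4 inhibition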
Target sequence (P49798 whole entry, looked up): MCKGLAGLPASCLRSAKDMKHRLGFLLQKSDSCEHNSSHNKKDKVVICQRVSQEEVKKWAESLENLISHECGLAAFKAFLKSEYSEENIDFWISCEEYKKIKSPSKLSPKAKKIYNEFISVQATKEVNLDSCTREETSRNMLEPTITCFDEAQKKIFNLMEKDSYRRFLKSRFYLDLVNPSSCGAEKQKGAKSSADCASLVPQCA
MrgX1 antag: antagonists of human MrgX1 receptor, primary screen, HEK293 cells, Fluo-4 calcium flux; BAM8-22 antagonism; active compounds read low; B-score at 10 µM; actives 1.3% (n = 310,000); AID 588676, 2011;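 active = calcium-response B-score plate-corrected more than 3 library SD below zero, starting fluorescence within 5 deviations, no agonist response on first addition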;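 note: peak minus trough fluorescence over baseline after final BAM8-22 challenge near maximal dose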
RGS4 act: RGS4 potentiators or activators, primary screen, cell-based, HEK293 M3R inducible RGS4, calcium flux | carbachol calcium flux Fluo4; active compounds read low | B-score at 10 µM | actives 0.92% (n = 310,000);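 active = B-score of the integrated calcium signal more than 4 SD below the library mean, with starting fluorescence not abnormally high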;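 note: negative B-score means reduced calcium response which marks RGS4 activation or potentiation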
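Assay system: Inducible-RGS4 HEK293 cells carrying M3 receptor | Schedule: Compound preincubation 20 min at room temperature before agonist | Signal: Kinetic calcium fluorescence imaging with Fluo4-AM dye, 2 µM | Read-out basis: B score from integrated fluorescence ratio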
MrgX1 PAM: positive allosteric modulators of MrgX1, primary screen, HEK293 cells, Fluo-4 calcium flux | FDSS; active compounds read high | B-score at 10 µM | actives 0.63% (n = 310,000) | AID 588675, 2011;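 active = plate-corrected calcium response at least 3 library SD above typical, normal starting fluorescence, not activating the receptor alone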;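 note: compound read alongside a low EC10 to EC30 dose of BAM8-22 agonist; peak minus trough fluorescence over baseline measured at the second addition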
MrgX1 ant reconf: MrgX1 receptor antagonists, duplicate retest, confirmation, HEK293 cells, Fluo-4 calcium flux | AID 602420, 2012 | actives 19% (n = 2,300) | BAM8-22 calcium flux; active compounds read low | remaining BAM8-22 calcium response % of control (active compounds read low), % at 10 µM | shares compounds with MrgX1 antag;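 active = remaining agonist calcium response no higher than 100% minus 3 SD of agonist-only control wells, with starting fluorescence near control levels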;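 note: agonist BAM8-22 given at a near maximal EC90 to ECmax level; peak minus minimum fluorescence divided by baseline after agonist addition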
HEK293 Ca flux: nonspecific calcium signal in parental HEK293, confirmation, counter-screen for MrgX1 antagonist project, parental HEK293 cells, Fluo-4 calcium flux | Fluo-4 calcium fluorescence, FDSS | fluorescence ratio F(max-min)/F0 at 10 µM | actives 2% (n = 4,000) | AID 624111, 2012 | shares compounds with MrgX1 antag;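 active = duplicate-averaged calcium fluorescence ratio at least three times the standard deviation of buffer wells, a nonspecific response in parental cells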
HEK293 Ca counter: calcium response in parental HEK293 cells, primary screen, counter-screen for MrgX1 allosteric activator project, cell-based, Fluo-4 calcium flux, duplicate; shares compounds with MrgX1 antag; Fluo-4 fluorescence ratio; active compounds read high; fluorescence ratio F(max-min)/F0 at 10 µM; actives 0.4% (n = 4,000);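 active = calcium fluorescence ratio, averaged over duplicates, at least 3 SD of the buffer-well ratio, meaning a nonspecific response in receptor-free cells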;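 note: untransfected parental HEK293 lacking MrgX1 used as counterscreen for MrgX1 allosteric activators; fluorescence change taken during the second addition on a kinetic imager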
HEK293 Ca cntr2: calcium response in parental HEK293 cells, primary screen, counter-screen for MrgX1 agonist project, cell-based, Fluo-4 calcium flux, duplicate, agonist mode; shares compounds with MrgX1 antag; actives 8.7% (n = 4,000); fluorescence ratio F(max-min)/F0 at 10 µM; Fluo-4 calcium fluorescence (FDSS); active compounds read high;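 active = calcium fluorescence ratio at least three times the spread of buffer wells, meaning a non-specific response in parental cells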
* = called active by the depositor; i = inactive; / = no result shown.

SMILES	MrgX1 agonist	RGS4 block	MrgX1 antag	RGS4 act	MrgX1 PAM	MrgX1 ant reconf	HEK293 Ca flux	HEK293 Ca counter	HEK293 Ca cntr2
O=C(c1ccco1)N1CCN(C(=O)c2ccccc2Oc2ccccc2)CC1	i	i	-4.6*	i	i	79%*	i	i	i
CCOc1ccc(S(=O)(=O)N2CCCC(C(=O)Nc3cc(C)cc(C)c3)C2)cc1 (configuration not stated)	i	i	i	i	i	/	/	/	/
NC(=O)SCC(=O)Nc1ccc(Cl)c(Cl)c1	i	/	i	/	i	/	/	/	/
CCOc1ccccc1C(=O)N/N=C/c1ccoc1	i	i	i	i	i	/	/	/	/
Cc1ccc(-c2nc(NC(=O)CSc3nnnn3-c3ccccc3)ns2)cc1	i	i	-6.7*	i	i	i	i	i	i
COc1ccc(SCCc2nnc(-c3ccccc3)o2)cc1	i	i	-7.8*	i	i	i	i	i	i
COc1ccccc1-c1ccc(/C=C2/C=C(C)OC2=O)o1	i	i	i	i	i	/	/	/	/
O=S(=O)(c1ccccc1)c1cnc(-c2ccccc2)nc1N1CCCC1	i	i	i	i	i	/	/	/	/
CNC(=O)c1c(NC(=O)c2ccc(S(=O)(=O)N3CCCc4ccccc43)cc2)sc2c1CCN(C)C2	i	i	-5.5*	i	i	i	0.66*	i	49*
OC(CCN1CCCCC1)(c1ccccc1)c1ccccc1	i	i	-7.1*	i	i	i	i	i	i
CC(=Nc1ccccc1C)C1=C(O)CSC1=O	i	i	-5.4*	i	i	i	i	i	i
C=CCSc1nc(N)c(C(=O)Nc2ccccc2OC)cc1C(=O)Nc1ccccc1	i	i	-5.9*	i	i	78%*	i	i	i
Cc1nc2cc(C(=O)NCc3ccc4c(c3)OCO4)ccc2n1-c1ccc(Br)cc1	i	i	-4.8*	i	i	i	i	i	i
Cc1cc(C)n(-c2ccc(C(=O)Oc3ccc4c(c3)OCO4)cc2)n1	i	i	-6.7*	i	i	i	i	i	i
COc1ccc(CCNc2ncnc3c2oc2ccccc23)cc1OC	i	i	-4.6*	i	i	43%*	i	i	i
Cc1ccnc(N2CCC(C(=O)Nc3cccc(C(F)(F)F)c3)CC2)n1	i	i	-4.8*	i	i	i	i	i	i
Cn1nccc1C(=O)Oc1cccc(/C=N/NC(=O)c2ccccc2O)c1	i	i	i	i	i	/	/	/	/
O=C(CCC(=O)Nc1ccccc1)N/N=C/c1cccnc1	i	i	i	i	i	/	/	/	/
O=C(N/N=C/C=C/c1ccco1)C(O)c1ccccc1 (configuration not stated)	i	i	i	i	i	/	/	/	/
Cc1cc(-c2ccccc2N)n[nH]1	i	i	-6.4*	i	i	i	i	i	i
CCOC(=O)c1oc2ccccc2c1CSc1nnnn1-c1ccc(OC)cc1	i	i	-7.1*	i	i	i	i	i	i
COc1ccc(S(=O)(=O)Nc2ccccc2C(=O)Nc2nc(-c3ccc(F)cc3)cs2)cc1OC	i	i	-8.7*	i	i	i	i	i	i
Cc1cc(C)n2c(=O)c3ccc(Cl)cc3nc2c1C#N	i	i	-5.8*	i	i	i	i	i	i
CCc1ccc(CN2CCC(n3nccc3NC(=O)C3CCCC3)CC2)cc1	i	i	i	i	i	/	/	/	/
Cc1ccc(OCC(=O)N2CCN(c3nnc(-c4ccc(C)cc4)c4ccccc34)CC2)cc1	i	i	i	i	i	/	/	/	/
SMILES	MrgX1 agonist	RGS4 block	MrgX1 antag	RGS4 act	MrgX1 PAM	MrgX1 ant reconf	HEK293 Ca flux	HEK293 Ca counter	HEK293 Ca cntr2
COc1ccc(NC(=O)CSc2nnc3ccc(-c4ccncc4)nn23)cc1OC	i	i	i	i	i	/	/	/	/
CCOCc1cnc(C)nc1NCC(=O)c1c(C)[nH]c2ccc(OC)cc12	i	i	-8.8*	i	i	i	i	i	i
OCC[C@@H]1C[C@@H](O)[C@H](O)[C@@]2(CCc3ccccc3CO2)O1	i	i	-5*	i	i	i	i	i	i
CN1CCN(C2=C(Cl)C(=O)N(c3ccc(Cl)cc3)C2=O)CC1	i	i	i	i	i	/	/	/	/
COC(=O)[C@H](C)[C@@H]1C[C@@]1(C)[C@@H](NC(=O)OCc1ccccc1)c1ccccc1	i	i	-5.4*	i	i	75%*	i	i	i
O=C(O)c1ccc(Cl)c(S(=O)(=O)N2CCCC2)c1	i	i	i	i	i	/	/	/	/
CCOc1ccc2ccccc2c1/C=N/NC(=O)CNC(=O)c1ccccc1O	i	i	i	i	i	/	/	/	/
CCN1CCN(CC(=O)N2c3ccccc3Sc3ccccc32)CC1	i	i	-5.1*	i	i	i	i	i	i

Screening results (PubChem)
